In ChEMBL document CHEMBL3091412, “Discovery of an irreversible HCV NS5B polymerase inhibitor” (Bioorg Med Chem Lett, 2013):
pEC50, pIC50: −log10 of the molar value. The source made the active and inactive calls. The rule behind the calls is not given here.

Columns and labels:
[1] = test system: Hepatitis C virus; test: Antiviral activity against HCV Con1 in eplicon cells after 3 days by RT-PCR analysis; format: functional, organism-based, Hepacivirus hominis; details: isolate Con1, 72 h
Method in brief: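 HCV 1b-Con1 replicon cells seeded at 5000 cells/well one day before treatment; inhibitor in DMSO added as 10 serial twofold dilutions in duplicate (final 0.5% DMSO, 5% FBS). Harvested 3 days post dosing; replicon RNA quantified by real-time RT-PCR (Taqman), GAPDH RNA as endogenous control; EC50 calculated.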

[2] = Irreversible inhibition of HCV1b NS5B delta21 polymerase by radiolabeled nucleotide incorporation assay; parameters: species or system Hepatitis C virus subtype 1b
[3] = test system: Hepacivirus hominis; test: Inhibition of HCV NS3 protease
[4] = test system: Enterovirus C; test: Inhibition of Poliovirus RNA-dependent RNA polymerase
[5] = test system: Human immunodeficiency virus; test: Inhibition of HIV RNA-dependent DNA polymerase
[6] = test system: Hepacivirus hominis; test: Inhibition of HCV NS3 helicase

Work on `Cc1ccc2nc(Cl)c(Cn3c(C(=O)O)c(-c4ccc[nH]c4=O)c4cc(C)c(F)cc43)cc2c1` yielded a pEC50 [1] of 7.60 and a pIC50 [2] of 7.70.

With `Cc1cc2c(-c3ccc[nH]c3=O)c(C(=O)O)n(Cc3c(Cl)nc4ccccc4c3Cl)c2cc1F` the pEC50 [1] was < 6.00 and the pIC50 [2] was 7.22.

For `Cc1cc2c(-c3ccc[nH]c3=O)c(C(=O)O)n(Cc3cc4ccccc4nc3Cl)c2cc1F`, the inhibition [3] was “inactive”, the inhibition [4] was “inactive” and the inhibition [5] was “inactive”. For the same compound, the inhibition [6] was “inactive”.
